# Measurements of several laboratories.
# Protocols differ between the studies behind these lines.
# Target: Serine/threonine-protein kinase Nek4 (NEK4, Homo sapiens, UniProt P51957)
Structure (SMILES),read-out,method,concentration,remaining binding [%]
COc1ccnn2ncc(-c3ccnc(N(C)C)n3)c12,binding,,1 µM,86
CC1=C(C#N)C(c2ccc3c(c2)c(NC(=O)c2ccccc2C)nn3C)C(C#N)=C(C)N1,cell-free assay,competition with immobilised ligand,1 µM,100
CN(C)c1nccc(-c2cnn3ncccc23)n1,binding,,1 µM,98
O=C(Nc1cccnn1)N1CC(C/C=C/c2cncc(Oc3ccc(C(F)(F)F)cn3)n2)C1,cell-free assay,competition with immobilised ligand,1 µM,95
O=C(NCC1CCOCC1)c1n[nH]cc1NC(=O)c1c(F)cccc1F,binding,competition with immobilised ligand,1 µM,78
F[C@@H]1CCN(c2nccc(-c3cnn4ncccc34)n2)C1,binding,,1 µM,100
COc1cnc(Nc2cccc(S(N)(=O)=O)c2)nc1N1CCN(c2ccccc2)C(=O)C1,binding,competition with immobilised ligand,1 µM,79
O=C(c1ccc(Nc2nccc(-c3cc4ccccc4s3)n2)cc1)N1CCC(N2CCCC2)CC1,binding,competition with immobilised ligand,1 µM,100
CO[C@@H](C)c1c(Nc2ccc([C@H](N(C)C(=O)C3CCS(=O)(=O)CC3)C(F)(F)F)cc2)cnc2cc(Cl)nn12,cell-free assay,competition with immobilised ligand,1 µM,90
C[C@@H]1CCN(c2nccc(-c3cnn4ncccc34)n2)C1,binding,,1 µM,83
CCN1CCN(Cc2ccc(C(=O)Nc3ccc(C)c(Oc4ccc5c(c4)CC(=O)N5)c3)cc2C(F)(F)F)CC1,binding,competition with immobilised ligand,1 µM,100
O=C(NCCCN1CCOCC1)c1ccc(Nc2ncc(Cl)c(-c3ccc(Cl)s3)n2)cc1,binding,competition with immobilised ligand,1 µM,40
CN(CCCC(F)(F)F)c1nccc(-c2cnn3ncccc23)n1,binding,,1 µM,92
CC(=O)C1=C(C)N(c2cccc(C(F)(F)F)c2)C(=O)N[C@@H]1c1ccc(C#N)nc1,cell-free assay,competition with immobilised ligand,1 µM,93.9
O=C(NCCCN1CCOCC1)c1ccc(Nc2nccc(-c3cc4ccccc4s3)n2)cc1,binding,competition with immobilised ligand,1 µM,100
N[C@@H]1CCN(c2nccc(-c3cnn4ncccc34)n2)C1,binding,,1 µM,100
FC(F)(F)c1ccc2c(c1)nc(-c1cccnc1)n2C1CC1,cell-free assay,competition with immobilised ligand,1 µM,100
C=CC(=O)N1CCC(C(=O)NCC(=O)N2CCN(c3nc(-c4cnc(N)nc4C(F)F)nc(N4CCOCC4)n3)CC2)CC1,binding,competition with immobilised ligand,1 µM,81
CN(c1ccnc(CNc2nc(Nc3ccc4c(c3)CC(=O)N4)ncc2C(F)(F)F)n1)S(C)(=O)=O,cell-free assay,competition with immobilised ligand,1 µM,84
C[C@@H](c1ccc(-n2cnc3c(N)ncnc32)cc1)N1CCc2nn(C)c(Cc3ccccc3)c2C1=O,binding,competition with immobilised ligand,0.1 µM,82
